Screening data as filed in PubChem BioAssay.
S100A4 inh HTS: S100A4-myosin IIA interaction inhibition; actives 0.14% (n = 360,000); P26447; AID 652163; inhibition, % at 10.7 µM; S100A4/TAMRA-MyoIIA peptide fluorescence polarization;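 active means mean inhibition of at least 70% across replicates, with every replicate also reaching that level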
Target sequence (P26447 whole entry, looked up): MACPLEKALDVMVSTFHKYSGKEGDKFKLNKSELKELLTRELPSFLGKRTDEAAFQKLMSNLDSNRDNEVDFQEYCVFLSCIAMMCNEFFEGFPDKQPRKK
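Test system – S100A4 monomer (human) · Compound – single-point compound testing · Schedule – 5 min incubation before reading · Probe or stimulus – TAMRA-labelled myosin IIA heavy-chain peptide probe, 5 nM · Benchmarks – neutral control DMSO, positive control TFP · Medium – Calcium-containing HEPES buffer, pH 7.2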
FGF22 binding: FGF22 (human) thermal shift binding; Q9HCT0; recombinant FGF22 thermal shift, SYPRO orange fluorescence; percent of sucrose octasulfate shift, DMSO zero; activity (Tm shift, normalised), % at 9.99 µM; actives 1.5% (n = 340,000); AID 651658;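 active means mean Tm shift, scaled 0 neutral to 100 positive control, at about 1.3% or above, every replicate too, limit read from the data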
Target sequence (Q9HCT0 whole entry, looked up): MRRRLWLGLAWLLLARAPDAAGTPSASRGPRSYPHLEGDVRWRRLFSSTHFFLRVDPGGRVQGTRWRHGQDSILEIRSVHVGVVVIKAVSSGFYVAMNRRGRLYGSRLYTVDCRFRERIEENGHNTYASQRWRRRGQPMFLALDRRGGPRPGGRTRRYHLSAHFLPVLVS
CFTR F508del cor: CFTR F508del correction in bronchial cells | CFBE cells, YFP halide quenching; stimulated with forskolin plus potentiator P3; % fluorescence drop versus neutral controls | activity (quench increase), % at 7.58 µM | actives 0.36% (n = 350,000);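 active means mean added fluorescence quench of at least 8% versus neutral control, with both replicates also reaching 8%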;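 further: cells transiently co-express mutant CFTR-F508del with the halide-sensitive YFP; corrector assay measuring rescue of mutant channel to the surface after 24 h compound exposure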
dFosB act: mouse delta FosB homodimer activation. actives 0.99% (n = 340,000). AID 493131. P13346. activation, % at 25 µM. purified delta FosB, TAMRA-CDK5 oligo fluorescence polarization; percent of positive-control signal above neutral wells;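 active means mean activation above about 17%, with every replicate also reaching it, limit read from the data, passing the limit was not always enough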
Numbers without * were called inactive; . = no result shown. In the library only some 2.2% were active in any assay of this set; here they are far more common.

SMILES | S100A4 inh HTS | FGF22 binding | CFTR F508del cor | dFosB act
COc1ccccc1NC(=O)C(=O)N/N=C/c1ccc([N+](=O)[O-])s1 | -5 | 44* | 2 | -7
O=C(O)c1cc(-c2ccco2)nn1-c1cccc(Cl)c1 | -3 | 43* | 3 | -11
CCCN1[C@@H]2Cn3c(ccc(-c4ccccc4OC)c3=O)[C@H]1[C@@H](C(=O)N1CCOCC1)[C@@H]2CO | -5 | . | -3 | .
C[C@H]1CN([C@@H](C)CO)C(=O)Cc2cc(N(C)C)ccc2O[C@@H]1CN(C)C(=O)Nc1cccc2ccccc12 | 10 | -2 | 3 | .
COc1ccc(NC(=O)Cn2nnc(C(=O)Nc3ccccc3C)c2N)cc1 | -1 | 44* | -2 | 0
CC(=O)N1CCN(C(=O)c2ccc(OC3CCN(Cc4ccccn4)CC3)cc2)CC1 | -10 | 0 | 0 | -5
C[C@@H]1CN([C@H](C)CO)S(=O)(=O)c2ccc(-c3ccc(C#N)cc3)cc2O[C@H]1CN(C)Cc1cccc(F)c1 | -2 | 0 | 8.1* | .
O=C(COC(=O)Cn1cnc2ccccc21)Nc1cc2c(cc1Cl)C(=O)c1ccccc1C2=O | 5 | 44* | 3 | -21
C/C(=N\NC(=O)C1COc2ccccc2O1)c1cc2ccccc2o1 (configuration not stated) | 3 | 44* | -1 | 13
CCCCCN=C(N)N/N=C/c1c[nH]c2ccc(OC)cc12 | 9 | 0 | 2 | 18*
COc1ccccc1/C=N/NC(=O)c1sc(C)nc1C | 0 | 0 | -1 | -19
Cn1c(Cn2c(=O)sc3ccccc32)nnc1SCC(=O)NCc1ccco1 | 7 | 0 | 0 | -5
CCN(CC)c1nc(-c2ccccn2)nc(-c2ccccc2)c1C#N | 4 | 43* | . | -17
Cc1nnc(SCC(=O)NCc2ccc3c(c2)OCO3)n1C | -6 | 43* | -5 | 1
C[C@H]1CN([C@@H](C)CO)C(=O)c2cc(NC(=O)CCCCCC(=O)Nc3ccccc3N)ccc2O[C@H]1CN(C)S(=O)(=O)c1cccs1 | 98* | 0 | 3 | .
COc1cccc(NC(=O)N(C)C[C@H]2Oc3cc(C#Cc4ccccc4)ccc3S(=O)(=O)N([C@@H](C)CO)C[C@H]2C)c1 | . | 1.4* | 4 | .
CCCNC(=O)N1CC[C@@H]2[C@@H](CO)N(C)c3ccc(-c4ccc(F)cc4)cc3[C@@H]21 | 93* | -1 | 0 | .
O=C(CNCCO)N1CCc2ccccc21 | . | . | . | -1
COc1ccc(-c2sc3cc4c(cc3c2C#CC2(N)CCCCC2)OCO4)cc1 | -4 | 0 | 1 | 67*
C[C@H](CO)N1C[C@H](C)[C@H](CN(C)S(C)(=O)=O)Oc2c(NC(=O)C3CCCCC3)cccc2C1=O | 19 | 0 | 2 | .
O=C(C[C@@H]1CC[C@H]2[C@@H](COC[C@H](O)CN2Cc2cccc(-c3ccncc3)c2)O1)N1CCCCC1 | 5 | 0 | 0 | .
O=C(O)C(Cc1c[nH]c2ccccc12)NS(=O)(=O)c1ccc(Cl)cc1 (configuration not stated) | -2 | 43* | 1 | 6
Cc1cccc(COc2ccccc2C(=O)NC2CCC(O)CC2)c1 (configuration not stated) | -2 | . | 8.2* | -3
Cc1oc(-c2ccccc2F)nc1CS(=O)CC(=O)NCc1ccccn1 (configuration not stated) | 0 | 44* | -1 | -3
COc1cccc(NC(=O)CSc2ncc(S(=O)(=O)c3ccccc3)c(=O)[nH]2)c1 | 0 | 1.8* | -5 | -8
SMILES | S100A4 inh HTS | FGF22 binding | CFTR F508del cor | dFosB act
CC(C)(C)c1ccc(OCC(O)CN2CCCC2)cc1 (configuration not stated) | 1 | 0 | -4 | 1
COc1cc([N+](=O)[O-])c(C)cc1NC(=O)c1ccc(OC)c(OC)c1 | 1 | 43* | -1 | .
COc1ccccc1/C=N/NC(=O)c1[nH]c(C)c(C(=O)N/N=C/c2ccccc2OC)c1C | . | . | 1 | -7
O=C(C[C@H]1CC[C@H]2[C@@H](COC[C@@H](O)CN2C(=O)C2CCOCC2)O1)NCc1ccncc1 | -9 | 0 | 2 | .
CCOc1ccc(CCNC(=O)c2nnn(CC(=O)Nc3ccc(OC)c(OC)c3)c2N)cc1OCC | -9 | 0 | 1 | 4
COC(=O)[C@@H]1[C@@H](CO)[C@@H]2Cn3c(cccc3=O)[C@@H]2N1CC1CCOCC1 | 88* | 0 | . | .
Cc1ccc(S(=O)(=O)N(C)C[C@H]2Oc3ccc(NS(=O)(=O)c4ccc(F)cc4)cc3CC(=O)N([C@H](C)CO)C[C@H]2C)cc1 | -6 | 0 | -1 | .
CCOc1ccc2c(c1)C(C)=CC(C)(C)N2S(=O)(=O)c1ccc(NC(C)=O)cc1 | 4 | 0 | 1 | -18
COc1ccc(/C=C2\SC(=N)N(c3ccc(F)cc3)C2=O)cc1OC | 2 | 0 | . | 45*
Cc1ccc(C(=O)COC(=O)C2CC3CCCC(C2)C3=O)cc1[N+](=O)[O-] (configuration not stated) | 140* | 0 | 0 | -11
CN1CCN(C(=S)NC(=O)/C=C/c2ccccc2Cl)CC1 | -2 | 43* | 2 | -8
COc1ccc(CCn2nnc3ccccc3c2=O)cc1OC | 0 | 43* | 0 | .
Cc1cc(C(=O)NNC(=O)c2ccc(Cl)c(S(N)(=O)=O)c2)c(C)o1 | 1 | 0 | 8.7* | 3
COc1cccc(/C=C2/SC(=S)N(CC(=O)NNC(=O)c3ccccc3O)C2=O)c1 | 6 | 0 | -1 | 21*
O=c1[nH]c(CN2CCN(c3ccc(O)cc3)CC2)nc2scc(-c3ccc(Cl)cc3)c12 | -2 | 0 | 13* | -10
CC(C)NC(=O)N(C)C[C@H]1OCc2ccccc2-c2c(n(C)c3ccccc23)C(=O)N([C@H](C)CO)C[C@H]1C | 5 | 0 | 0 | .
Cc1ccc(CNC(=O)c2ccc3c(=O)c(O)c(-c4ccc(C)cc4)[nH]c3c2)cc1 | 3 | 0 | 14* | 0
COc1ccc(C)cc1NS(=O)(=O)c1cn(C)nc1C | -1 | 43* | 3 | -2
O=C(CNC(=O)c1ccc(Cl)cc1Cl)OCc1cn2cc(Br)ccc2n1 | 74* | 0 | -4 | -8
Cc1ccccc1-n1nc(C(=O)c2cccs2)cc(-c2nc3ccccc3[nH]2)c1=N | . | . | . | 14
O=C(NCCc1ccccc1)c1c(F)cccc1F | -2 | 43* | 2 | 2
CCCC(=O)Nc1cc(C)c2c(=O)oc3ccccc3c2n1 | -2 | 0 | 2 | -42
COc1ccc(/C=N/NC(=O)COc2cccc3cccnc23)cc1OC | -3 | 0 | 4 | 31*
